Data on 5 compounds can be found in publication PMC8085964 (Pharmacology Research & Perspectives, 2021).

Entries after “also recorded” stand apart in the source; their conditions may differ.

Series [1] in a line: Effect of efavirenz on R‐ and S‐PZQ pharmacokinetics. It counts as in vivo, healthy male participants (human). The following applies: for AUCt0‐tlast, Geo Mean / C max, Geo Mean / Clearance/F, Geo Mean / Elimination rate constant, Geo Mean / Half‐Life, Geo Mean / T max, Geo Mean / V d/F, Geo Mean / AUCinf, Geo Mean: plasma.
Series [2] is described as follows: Effect of ritonavir on R‐ and S‐PZQ pharmacokinetics. In kind it is in vivo, healthy male participants (human). The note with it: for AUCt0‐tlast, Geo Mean / C max, Geo Mean / Elimination rate constant, Geo Mean / Half‐Life, Geo Mean / T max, Geo Mean / V d/F, Geo Mean / AUCinf, Geo Mean / Clearance/F, Geo Mean: plasma; for effect of ritonavir on pharmacokinetics: result in words.

Series [3] in a line: Clinical safety assessments. It counts as in vivo, healthy male participants (human). The note with it: for tolerability: healthy participants, result in words. The gist of the method: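 Healthy young males (18–40 y, BMI 18–35) got a single oral test compound dose of 40 mg/kg by weight, then a 400 mg/day antiretroviral for 13 days under daily directly observed treatment. They stayed inpatient ≥24 h before and after dosing (days 1–3, 15–17). Vital signs were checked and adverse events or symptoms monitored. Examination, biochemistry, haematology, urinalysis and ECG were done at screening.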

For series [4] the following is noted: patients pre‐exposed to rifampicin; cited from earlier work.
The conditions of series [5]: should be maintained for at least 4 h for efficacy; cited from earlier work.
Where [6] appears, read: PZQ + Efavirenz (treatment): 40 mg/kg racemic PZQ after 400 mg efavirenz/day.
The mark [7] stands for this setting: PZQ alone (reference), single oral 40 mg/kg racemic PZQ, efavirenz arm.
[8] abbreviates: PZQ + Ritonavir (treatment): 40 mg/kg racemic PZQ after 100 mg ritonavir/day for 14 days.
[9] abbreviates: PZQ + Ritonavir (treatment): 40 mg/kg racemic PZQ after 100 mg ritonavir/day for 14 days, 40 mg/kg.
[10] abbreviates: PZQ alone (reference), single oral 40 mg/kg racemic PZQ, ritonavir arm.
Setting [11] is: PZQ alone (reference), single oral 40 mg/kg racemic PZQ, ritonavir arm, 40 mg/kg.

For `O=C(C1CCCCC1)N1CC(=O)N2CCc3ccccc3[C@@H]2C1` [R‐Praziquantel], in series [1] (setting [6]), the “AUCt0‐tlast, Geo Mean” value was determined as 248.02 ng·h/mL; the “C max, Geo Mean” value is 104.32 ng/mL; the “Clearance/F, Geo Mean” value is on record as 8449.32 L/h; the “Elimination rate constant, Geo Mean” value is 0.25 h⁻¹. In series [1] (setting [6]), the “Half‐Life, Geo Mean” value was found to be 2.76 h; the “T max, Geo Mean” value is 1.64 h; the “V d/F, Geo Mean” value is on record as 33637.78 L. Besides, the “AUCinf, Geo Mean” value in series [1] (PZQ + Efavirenz (treatment): 40 mg/kg racemic PZQ after 400 mg efavirenz/day, 40 mg/kg) was found to be 281.43 ng·h/mL. Further, in series [1] (PZQ + efavirenz vs PZQ alone), the “AUCinf, Difference observed” value is −74.36%; the “AUCinf, Treatment/reference GMR” value was determined as 23.20%; the “AUCt0‐tlast, Difference observed” value is −76.90%; the “AUCt0‐tlast, Treatment/reference GMR” value is reported as 21.75%. Besides, in series [1] (PZQ + efavirenz vs PZQ alone), the “C max, Difference observed” value is −82.52%; the “C max, Treatment/reference GMR” value was determined as 21.21%; the “Clearance/F, Difference observed” value is listed as 546.74%; the “Elimination rate constant, Difference observed” value amounted to 3.45%. Also, in series [1] (PZQ + efavirenz vs PZQ alone), the “Half‐Life, Difference observed” value is listed as 17.63%; the “T max, Difference observed” value is given as −18.22%; the “V d/F, Difference observed” value is 280.92%; the “reduction in AUCinf (exposure) by efavirenz” value was found to be 4 fold. For the same compound, in series [1] (setting [7]), the “AUCinf, Geo Mean” value was 1213.15 ng·h/mL; the “AUCt0‐tlast, Geo Mean” value came out at 1140.41 ng·h/mL; the “C max, Geo Mean” value amounted to 491.78 ng/mL; the “Clearance/F, Geo Mean” value stood at 1960.10 L/h. In series [1] (setting [7]), the “Elimination rate constant, Geo Mean” value is 0.26 h⁻¹; the “Half‐Life, Geo Mean” value turned out to be 2.66 h; the “T max, Geo Mean” value is recorded as 1.88 h; the “V d/F, Geo Mean” value was found to be 7507.98 L. Moreover, in series [1] (result in words), the “change in the T max when co‐administered with efavirenz” value was “no change”. Further, in series [2] (setting [8]), the “AUCt0‐tlast, Geo Mean” value amounted to 950.73 ng·h/mL; the “C max, Geo Mean” value amounted to 354.34 ng/mL; the “Elimination rate constant, Geo Mean” value worked out at 0.26 h⁻¹; the “Half‐Life, Geo Mean” value was found to be 2.71 h. Also, in series [2] (setting [8]), the “T max, Geo Mean” value is 1.53 h and the “V d/F, Geo Mean” value worked out at 8772.21 L. Besides, in series [2] (setting [9]), the “AUCinf, Geo Mean” value stood at 1057.66 ng·h/mL and the “Clearance/F, Geo Mean” value is 2241.23 L/h. Besides, in series [2] (PZQ + ritonavir vs PZQ alone), the “AUCinf, Difference observed” value is 17.62%; the “AUCinf, Treatment/reference GMR” value is reported as 104.41%; the “AUCt0‐tlast, Difference observed” value worked out at 22.8%; the “AUCt0‐tlast, Treatment/reference GMR” value was determined as 107.06%. Besides, in series [2] (PZQ + ritonavir vs PZQ alone), the “C max, Difference observed” value was found to be 13.70%; the “C max, Treatment/reference GMR” value is listed as 114.88%; the “Clearance/F, Difference observed” value was determined as 4.36%; the “Elimination rate constant, Difference observed” value is 26.08%. In series [2] (PZQ + ritonavir vs PZQ alone), the “Half‐Life, Difference observed” value is listed as −28.64%; the “T max, Difference observed” value is −15.46%; the “V d/F, Difference observed” value is on record as −15.74%. The “effect of ritonavir on pharmacokinetics” value in series [2] (PZQ + ritonavir vs PZQ alone, listed as R‐PZQ) was “no significant effect; also recorded: did not have a significant inhibitory effect”. In series [2] (setting [10]), the “AUCt0‐tlast, Geo Mean” value is 888.02 ng·h/mL; the “C max, Geo Mean” value is 308.44 ng/mL; the “Elimination rate constant, Geo Mean” value is 0.19 h⁻¹; the “Half‐Life, Geo Mean” value was 3.57 h. Also, in series [2] (setting [10]), the “T max, Geo Mean” value is reported as 1.69 h and the “V d/F, Geo Mean” value was found to be 12034.61 L. In series [2] (setting [11]), the “AUCinf, Geo Mean” value is 1012.96 ng·h/mL and the “Clearance/F, Geo Mean” value came out at 2340.12 L/h.

Regarding `O=C1Nc2ccc(Cl)cc2[C@@](C#CC2CC2)(C(F)(F)F)O1` [efavirenz], the “participants with mild dizziness” value in series [3] (efavirenz group, symptoms disappearing by day 5) is recorded as 33%.

`O=C(C1CCCCC1)N1CC(=O)N2CCc3ccccc3[C@H]2C1` [S‐Praziquantel]: in series [1] (setting [6]), the “AUCinf, Geo Mean” value was determined as 871.84 ng·h/mL; the “AUCt0‐tlast, Geo Mean” value was 826.17 ng·h/mL; the “C max, Geo Mean” value came to 329.98 ng/mL; the “Clearance/F, Geo Mean” value came to 2727.44 L/h. Further, in series [1] (setting [6]), the “Elimination rate constant, Geo Mean” value was 0.35 h⁻¹; the “Half‐Life, Geo Mean” value was determined as 2.00 h; the “T max, Geo Mean” value stood at 1.81 h; the “V d/F, Geo Mean” value came to 7887.36 L. In addition, in series [1] (PZQ + efavirenz vs PZQ alone), the “AUCinf, Difference observed” value is −75.26%; the “AUCt0‐tlast, Difference observed” value is −75.16%; the “AUCt0‐tlast, Treatment/reference GMR” value is recorded as 15.26%; the “C max, Difference observed” value is reported as −76.85%. In series [1] (PZQ + efavirenz vs PZQ alone), the “Clearance/F, Difference observed” value was 950.27%; the “Elimination rate constant, Difference observed” value came to 11.76%; the “Half‐Life, Difference observed” value is recorded as −15.83%; the “T max, Difference observed” value was −25.48%. The “V d/F, Difference observed” value in series [1] (PZQ + efavirenz vs PZQ alone) amounted to 757.72%. Also, in series [1] (setting [7]), the “AUCt0‐tlast, Geo Mean” value amounted to 5413.80 ng·h/mL; the “C max, Geo Mean” value is 1991.32 ng/mL; the “Clearance/F, Geo Mean” value is 419.40 L/h; the “Elimination rate constant, Geo Mean” value was 0.31 h⁻¹. Further, in series [1] (setting [7]), the “Half‐Life, Geo Mean” value is on record as 2.27 h; the “T max, Geo Mean” value came out at 2.42 h; the “V d/F, Geo Mean” value came out at 1373.82 L. Further, the “AUCinf, Geo Mean” value in series [1] (PZQ alone (reference), single oral 40 mg/kg racemic PZQ, efavirenz arm, 40 mg/kg) worked out at 5669.77 ng·h/mL. In series [2] (setting [8]), the “AUCinf, Geo Mean” value stood at 7291.05 ng·h/mL; the “AUCt0‐tlast, Geo Mean” value worked out at 7083.71 ng·h/mL; the “Clearance/F, Geo Mean” value is on record as 325.12 L/h; the “Elimination rate constant, Geo Mean” value was determined as 0.38 h⁻¹. For the same compound, in series [2] (setting [8]), the “Half‐Life, Geo Mean” value is 1.81 h; the “T max, Geo Mean” value is 1.60 h; the “V d/F, Geo Mean” value was determined as 847.06 L. The “C max, Geo Mean” value in series [2] (setting [9]) worked out at 2336.96 ng/mL. Also, in series [2] (PZQ + ritonavir vs PZQ alone), the “AUCinf, Difference observed” value worked out at 69.84%; the “AUCinf, Treatment/reference GMR” value amounted to 175.49%; the “AUCt0‐tlast, Difference observed” value came out at 71.88%; the “AUCt0‐tlast, Treatment/reference GMR” value is 178.30%. Further, in series [2] (PZQ + ritonavir vs PZQ alone), the “C max, Difference observed” value is reported as 88.41%; the “Clearance/F, Difference observed” value was −44.37%; the “Elimination rate constant, Difference observed” value was 34.38%; the “Half‐Life, Difference observed” value is reported as −19.25%. Also, in series [2] (PZQ + ritonavir vs PZQ alone), the “T max, Difference observed” value is on record as −24.58%; the “V d/F, Difference observed” value was −55.79%; the “effect of ritonavir on pharmacokinetics” value is reported as “significant effect”. Besides, in series [2] (setting [10]), the “AUCinf, Geo Mean” value amounted to 4154.79 ng·h/mL; the “AUCt0‐tlast, Geo Mean” value stood at 3972.89 ng·h/mL; the “Clearance/F, Geo Mean” value was 570.54 L/h; the “Elimination rate constant, Geo Mean” value was 0.31 h⁻¹. Also, in series [2] (setting [10]), the “Half‐Life, Geo Mean” value is 2.25 h; the “T max, Geo Mean” value is given as 2.20 h; the “V d/F, Geo Mean” value is 1847.59 L. Besides, in series [2] (setting [11]), the “C max, Geo Mean” value came out at 1174.93 ng/mL.

Regarding `CC(C)c1nc(CN(C)C(=O)N[C@H](C(=O)N[C@@H](Cc2ccccc2)C[C@H](O)[C@H](Cc2ccccc2)NC(=O)OCc2cncs2)C(C)C)cs1` [ritonavir], in series [3], the tolerability result is given as “generally well tolerated”.

As for `O=C(C1CCCCC1)N1CC(=O)N2CCc3ccccc3C2C1` (stereo not shown) [PZQ, praziquantel], in series [1] (PZQ with efavirenz, result in words), the “attainment of the MEC (1 µg/mL for at least 4 h)” value is “all participants failed to attain the MEC for more than the minimum 4 h”. Further, the “participants without detectable levels” value in series [4] is 7 out of 10. Also, the “minimum effective concentration (MEC)” value in series [5] is 1 µg/mL. Besides, the tolerability entry in series [3] is “generally well tolerated”.
